Measured values reported in publication PMC8926318 (Iranian Journal of Biotechnology, 2021).

Assays:
human colorectal cells = details: cited from earlier work
human fibrosarcoma cells = details: by inducing apoptosis; cited from earlier work
[1] = test system: HepG2 (human liver cancer cell line); test: MTT cell viability assay, HepG2; type: cell-based; details: HepG2 cells, 48 h, only at the highest concentration (1000 µM); for inhibitory activity compared with ciprofloxacin (in words): Fig. 3; for viability inhibition compared with the triazole compound (in words): Fig. 5
Procedure, shortened: (§1)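 Cells kept in RPMI1640 with 10% FBS, penicillin and streptomycin (100 µg.mL-1 each) at 37 °C, 5% CO2. Plated at 10⁴ cells/well for 24 h, then given test compound at 10, 100 or 1000 µM for 48 h. MTT (5 mg.mL-1 in PBS) added for 4 h at 37 °C. Formazan dissolved in DMSO for 20 min, read at 570 nm. At least triplicate; one-way ANOVA with Tukey post hoc.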

[2] = test system: LNCaP (human prostatic carcinoma cell line); test: MTT cell viability assay, LNCaP; type: cell-based; details: LNCaP cells, 48 h, 1000 µM, p<0.01
Procedure, shortened: as §1

Substance | inhibitory activity compared with ciprofloxacin (in words) [1] | viability inhibition compared with the triazole compound (in words) [1] | other results
LSGNK [C1] | – | – | anti-proliferative activity (in words) (human colorectal cells): anti-proliferative agent
YIGSR [C2] | – | – | effect on tumor growth and metastasis (in words) (human fibrosarcoma cells): inhibitory effect on tumor growth and metastasis
ciprofloxacin-LSGNK [Cipro-C1] | more inhibitory activity | – | –
ciprofloxacin-YIGSR [Cipro-C2] | more inhibitory activity | – | –
triazole-LSGNK [triazole-C1] | – | noticeable viable inhibition | –
triazole-YIGSR [triazole-C2] | – | noticeable viable inhibition | toxicity compared with unconjugated congener (in words) [2]: more significant
